Assay results as given in ChEMBL document CHEMBL1133733, “Anilides of (R)-trifluoro-2-hydroxy-2-methylpropionic acid as inhibitors of pyruvate dehydrogenase kinase” (J Med Chem, 2000).
pEC50: −log10 of the molar value. Values belong to the molecule of their own block, whether it stands above or below them. The source made the active and inactive calls. No cut-off for these calls is given here.

Assays:
[1] = molecular target: T1, Pyruvate dehydrogenase kinase (Rattus norvegicus) (UniProt Q63065+A6IPZ9+Q64536+O54937); test: In vivo percent of control lactate in 24 hr fasted rats at 100 umol/kg oral dose after 2.5 hours; assay type: functional, organism-based
Outline: (§1)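 Normal Sprague–Dawley rats, n = 6/group, fasted 24 h, then dosed orally (μmol/kg); blood lactate sampled at 2, 2.5 or 5 h postdose and expressed as percent of control; significance p < 0.05.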

[2] = molecular target: T1, Pyruvate dehydrogenase kinase (Rattus norvegicus); test: In vivo percent of control lactate in 24 hr fasted rats at 100 umol/kg oral dose after 5 hours; assay type: functional, organism-based; outline: as §1
[3] = molecular target: T1, Pyruvate dehydrogenase kinase (Rattus norvegicus); test: In vivo percent of control lactate in 24 hr fasted rats at 300 umol/kg oral dose after 5 hours; assay type: functional, organism-based; outline: as §1
[4] = molecular target: T1, Pyruvate dehydrogenase kinase (Rattus norvegicus); test: In vivo percent of control lactate in 24 hr fasted rats at 300 umol/kg oral dose after 2.5 hours; assay type: functional, organism-based; outline: as §1
[5] = Area Under Curve after oral dosing of 100 uM/Kg; assay type: ADME
Outline: (§2)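 Plasma levels of parent drug profiled in rats after a single oral dose; t1/2, AUC (0–8 h), Tmax and Cmax derived from the plasma concentration–time profile.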

[6] = Half-life after oral administration (100 uM/Kg); assay type: ADME, organism-based; conditions: in vivo; outline: as §2
[7] = Tmax after oral dosing of 100 uM/Kg; assay type: ADME, organism-based; conditions: in vivo; outline: as §2
[8] = Cmax after oral dosing of 100 umol/Kg; assay type: ADME, organism-based; parameters: dose 100 umol/Kg, route oral; conditions: in vivo; outline: as §2
Homo sapiens = species: Homo sapiens; test: Effective concentration in human fibroblasts for increased oxidation of lactate; assay type: functional, organism-based
Outline: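 Human fibroblasts incubated with [14C]lactate; PDH complex activation read as conversion of [14C]lactate to 14CO2 (modified Ofenstein assay); EC50 (μM ± standard error).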

[9] = molecular target: T1, Pyruvate dehydrogenase kinase (Rattus norvegicus); test: In vivo percent of control lactate in 24 hr fasted rats at 250 umol/kg oral dose; assay type: functional, organism-based; outline: as §1
[10] = molecular target: T1, Pyruvate dehydrogenase kinase (Rattus norvegicus); test: In vivo percent of control lactate in 24 hr fasted rats at 30 uM/kg oral dose; assay type: functional, organism-based; conditions: 30 umol/kg; outline: as §1
[11] = molecular target: T1, Pyruvate dehydrogenase kinase (Rattus norvegicus); test: In vivo percent of control lactate in 24 hr fasted rats at 100 umol/kg oral dose; assay type: functional, organism-based; outline: as §1
[12] = molecular target: Pyruvate dehydrogenase kinase (Homo sapiens) (UniProt Q15119+Q15120+Q16654+Q15118); test: In vitro inhibition of pyruvate dehydrogenase kinase (PDHK) in primary enzymatic assay; Inactive; assay type: protein assay; conditions: Sus scrofa
Outline: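 Primary high-throughput enzymatic assay of PDH kinase inhibition using commercial porcine PDH complex; IC50 reported as μM ± standard error.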

[13] = molecular target: T1, Pyruvate dehydrogenase kinase (Rattus norvegicus); test: In vivo percent of control lactate in 24 hr fasted rats at 30 uM/kg oral dose after 2.5 hours; assay type: functional, organism-based; outline: as §1
[14] = molecular target: T1, Pyruvate dehydrogenase kinase (Rattus norvegicus); test: In vivo percent of control lactate in 24 hr fasted rats at 10 uM/kg oral dose after 2.5 hours; assay type: functional, organism-based; outline: as §1
[15] = molecular target: T1, Pyruvate dehydrogenase kinase (Rattus norvegicus); test: In vivo percent of control lactate in 24 hr fasted rats at 30 uM/kg oral dose after 5 hours; assay type: functional, organism-based; outline: as §1

SMILES: CC(C)CNS(=O)(=O)c1ccc(NC(=O)C(C)(C)O)c(Cl)c1
Control [1]: 101%
Control [2]: 95%
Control [3]: 76%
Control [4]: 69%

SMILES: CC(O)(C(=O)Nc1cccc(C(=O)c2ccccc2)c1)C(F)(F)F (stereo unspecified)
pEC50 (Homo sapiens): 5.00

SMILES: CC(O)(C(=O)Nc1ccc(C(=O)c2ccccc2)cc1Cl)C(F)(F)F (stereo unspecified)
pEC50 (Homo sapiens): 4.52

SMILES: C[C@@](O)(C(=O)Nc1ccc(S(=O)(=O)NCCc2ccc(F)cc2)cc1Cl)C(F)(F)F
Control [1]: 124%
Control [2]: 69%

SMILES: CCOCCCNS(=O)(=O)c1ccc(NC(=O)[C@@](C)(O)C(F)(F)F)c(Cl)c1
Control [1]: 72%
Control [2]: 70%

SMILES: C[C@@](O)(C(=O)Nc1ccc(C(=O)N2CCN(c3ccccn3)CC2)cc1Cl)C(F)(F)F
Control [11]: 63%

SMILES: CC(O)(C(=O)Nc1ccccc1Cl)C(F)(F)F (stereo unspecified)
pEC50 (Homo sapiens): 5.27

SMILES: CC(C)CNS(=O)(=O)c1ccc(NC(=O)[C@@](C)(O)C(F)(F)F)c(Cl)c1
Control [13]: 83%
Control [1]: 69%
Control [2]: 60%
Control [14]: 100%

SMILES: C[C@@](O)(C(=O)Nc1ccc(S(=O)(=O)NCCN2CCOCC2)cc1Cl)C(F)(F)F
Control [1]: 71%
Control [2]: 84%

SMILES: C[C@@](O)(C(=O)Nc1ccc(S(=O)(=O)NCc2ccccn2)cc1Cl)C(F)(F)F
Control [1]: 64%
Control [2]: 84%

SMILES: C[C@@](O)(C(=O)Nc1ccc(S(=O)(=O)N2CCC(N)C2)cc1Cl)C(F)(F)F (stereo partly specified)
Control [1]: 82%
Control [2]: 70%

SMILES: COC(=O)[C@H](Cc1c[nH]c2ccccc12)N(C)C(=O)c1ccc(NC(=O)[C@@](C)(O)C(F)(F)F)c(Cl)c1
Control [10]: 102%

SMILES: C[C@@](O)(C(=O)Nc1ccc(C(=O)N[C@@H](Cc2ccc(-c3ccccc3)cc2)C(=O)O)cc1Cl)C(F)(F)F
Control [10]: 101%

SMILES: C[C@@](O)(C(=O)Nc1ccc(S(=O)(=O)NCCCN2CCCC2=O)cc1Cl)C(F)(F)F
Control [13]: 87%
Control [1]: 51%
Control [2]: 52%
Control [15]: 66%

SMILES: CC(O)(C(=O)Nc1ccc(C(=O)N2CCCCC2)cc1Cl)C(F)(F)F (stereo unspecified)
pEC50 (Homo sapiens): 6.15

SMILES: CC(O)(C(=O)Nc1cccc(C(=O)c2ccccc2)c1Cl)C(F)(F)F (stereo unspecified)
pEC50 (Homo sapiens): 4.96

SMILES: CC(=O)c1ccccc1NC(=O)C(C)(O)C(F)(F)F (stereo unspecified)
pEC50 (Homo sapiens): 4.85

SMILES: CCCCCCNC(=O)c1ccc(NC(=O)C(C)(O)C(F)(F)F)c(Cl)c1 (stereo unspecified)
pEC50 (Homo sapiens): 5.26

SMILES: C[C@@](O)(C(=O)Nc1ccc(C(=O)N[C@@H](Cc2ccccc2)C(=O)[O-])cc1Cl)C(F)(F)F.[Na+]
Control [11]: 115%

SMILES: COc1ccc(NC(=O)C(C)(O)C(F)(F)F)cc1 (stereo unspecified)
pEC50 (Homo sapiens): 4.37

SMILES: C[C@@](O)(C(=O)Nc1ccc(C(=O)O)cc1Cl)C(F)(F)F
pEC50 (Homo sapiens): 5.85

SMILES: C[C@@](O)(C(=O)Nc1ccc(C(=O)NCCCCCC(=O)[O-])cc1Cl)C(F)(F)F.[Na+]
Control [11]: 94%

SMILES: C[C@@](O)(C(=O)Nc1ccc(C(=O)N[C@@H](CCc2ccccc2)C(=O)O)cc1Cl)C(F)(F)F
Control [10]: 97%

SMILES: C[C@@](O)(C(=O)Nc1ccc(S(=O)(=O)N2CCNCC2)cc1Cl)C(F)(F)F
Control [4]: 77%

SMILES: COC(=O)c1cccc(NC(=O)C(C)(O)C(F)(F)F)c1Cl (stereo unspecified)
pEC50 (Homo sapiens): 4.86

Next, values leading:

AUC [5]: 143 µM·h
half-life [6]: 4.6 h
Tmax [7]: 0.5 h
Cmax [8]: 87.3 µM
SMILES: CC(O)(C(=O)Nc1cccc(C(=O)O)c1Cl)C(F)(F)F (stereo unspecified)

Control [9]: 78%
SMILES: CC(O)(C(=O)Nc1ccc(C#N)cc1Cl)C(F)(F)F (stereo unspecified)

Control [10]: 94%
SMILES: C[C@@H](C(=O)[O-])N(C)C(=O)c1ccc(NC(=O)[C@@](C)(O)C(F)(F)F)c(Cl)c1.[Na+]

NA [12]: inactive
SMILES: CC(O)(C(=O)Nc1cccc(C(F)(F)F)c1)C(F)(F)F (stereo unspecified)

NA [12]: inactive
SMILES: CC(O)(C(=O)Nc1ccccc1-c1ccccc1)C(F)(F)F (stereo unspecified)

NA [12]: inactive
SMILES: CC(O)(C(=O)Nc1cc(C(=O)N2CCCCC2)ccc1Cl)C(F)(F)F (stereo unspecified)

NA [12]: inactive
SMILES: Cc1cccc(C)c1NC(=O)C(C)(O)C(F)(F)F (stereo unspecified)

Control [11]: 88%
SMILES: C[C@@](O)(C(=O)Nc1ccc(C(=O)NCCCO)cc1Cl)C(F)(F)F

NA [12]: inactive
SMILES: CC(O)(C(=O)Nc1cc(C(=O)O)ccc1Cl)C(F)(F)F (stereo unspecified)

Control [1]: 76%
Control [2]: 62%
SMILES: C=CCNS(=O)(=O)c1ccc(NC(=O)[C@@](C)(O)C(F)(F)F)c(Cl)c1

Control [11]: 64%
SMILES: C[C@@](O)(C(=O)Nc1ccc(C(=O)N2CCOCC2)cc1Cl)C(F)(F)F

Control [9]: 65%
SMILES: C[C@@](O)(C(=O)Nc1ccc(S(C)(=O)=O)cc1Cl)C(F)(F)F

NA [12]: inactive
SMILES: CCCCCCNC(=O)c1ccc(Cl)c(NC(=O)C(C)(O)C(F)(F)F)c1 (stereo unspecified)

NA [12]: inactive
SMILES: COc1ccc(Cl)c(NC(=O)C(C)(O)C(F)(F)F)c1 (stereo unspecified)

NA [12]: inactive
SMILES: CC(O)(C(=O)Nc1cc(C(=O)c2ccccc2)ccc1Cl)C(F)(F)F (stereo unspecified)

NA [12]: inactive
SMILES: COC(=O)c1ccc(Cl)c(NC(=O)C(C)(O)C(F)(F)F)c1 (stereo unspecified)

Control [10]: 87%
SMILES: CC(C)[C@@H](C(=O)[O-])N(C)C(=O)c1ccc(NC(=O)[C@@](C)(O)C(F)(F)F)c(Cl)c1.[Na+]

Control [10]: 114%
SMILES: CN(CCCO)C(=O)c1ccc(NC(=O)[C@@](C)(O)C(F)(F)F)c(Cl)c1
